# In PMC5598417 (Toxicology Reports, 2014):
# What was measured:
# MA-10 cells [1] = experiment: Expression of steroidogenic genes in MA-10 cells; type: cell-based, murine; details: 6-h exposure; conazole 10 μM
# MA-10 cells [2] = experiment: Reactive oxygen species assay; type: cell-based, murine; details: for ROS formation compared with vehicle-treated control cells: 100 μM, 48-h exposure
# Outline: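 MA-10 cells seeded at 7.5 × 10^4 cells/well in gelatin-coated plates 24 h beforehand, loaded with H2-DCFDA (10 μM, 2 h, 37 °C), then washed twice in warm PBS. Exposure to 0.01–100 μM in serum-free, phenol red-free DMEM/F-12 (≤0.1% DMSO) for up to 48 h. Fluorescence read at 485/530 nm at 0, 1, 24 and 48 h and expressed as % of time-matched control. Positive controls were H2O2 20 mM (1 h) and rotenone 100 μM (24/48 h). Three independent experiments, quadruplicates.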
# [3] = humans; cited from earlier work
# MA-10 cells [4] = experiment: Basal testosterone secretion by MA-10 Leydig cells; type: cell-based, murine; details: for decrease of basal T secretion compared with vehicle-treated control cells: 10 μM; for decrease of basal T secretion compared with vehicle-treated control cells / T secretion, concentration curves without LH: 48 h; for T secretion, concentration curves without LH: SU10603 0.05-1 μM, FLUS or TEBU 0.3-10 μM, Supplementary Fig. 1; for T secretion by MA-10 cells compared with vehicle-control: basal T secretion, conazole 10 μM
# androgen receptor (AR) = target: T1, androgen receptor (AR) (Homo sapiens, UniProt P10275); type: cell-based; details: BMR25%FLUT/BMR25%FLUT conazole
# T1 sequence (P10275 1-920): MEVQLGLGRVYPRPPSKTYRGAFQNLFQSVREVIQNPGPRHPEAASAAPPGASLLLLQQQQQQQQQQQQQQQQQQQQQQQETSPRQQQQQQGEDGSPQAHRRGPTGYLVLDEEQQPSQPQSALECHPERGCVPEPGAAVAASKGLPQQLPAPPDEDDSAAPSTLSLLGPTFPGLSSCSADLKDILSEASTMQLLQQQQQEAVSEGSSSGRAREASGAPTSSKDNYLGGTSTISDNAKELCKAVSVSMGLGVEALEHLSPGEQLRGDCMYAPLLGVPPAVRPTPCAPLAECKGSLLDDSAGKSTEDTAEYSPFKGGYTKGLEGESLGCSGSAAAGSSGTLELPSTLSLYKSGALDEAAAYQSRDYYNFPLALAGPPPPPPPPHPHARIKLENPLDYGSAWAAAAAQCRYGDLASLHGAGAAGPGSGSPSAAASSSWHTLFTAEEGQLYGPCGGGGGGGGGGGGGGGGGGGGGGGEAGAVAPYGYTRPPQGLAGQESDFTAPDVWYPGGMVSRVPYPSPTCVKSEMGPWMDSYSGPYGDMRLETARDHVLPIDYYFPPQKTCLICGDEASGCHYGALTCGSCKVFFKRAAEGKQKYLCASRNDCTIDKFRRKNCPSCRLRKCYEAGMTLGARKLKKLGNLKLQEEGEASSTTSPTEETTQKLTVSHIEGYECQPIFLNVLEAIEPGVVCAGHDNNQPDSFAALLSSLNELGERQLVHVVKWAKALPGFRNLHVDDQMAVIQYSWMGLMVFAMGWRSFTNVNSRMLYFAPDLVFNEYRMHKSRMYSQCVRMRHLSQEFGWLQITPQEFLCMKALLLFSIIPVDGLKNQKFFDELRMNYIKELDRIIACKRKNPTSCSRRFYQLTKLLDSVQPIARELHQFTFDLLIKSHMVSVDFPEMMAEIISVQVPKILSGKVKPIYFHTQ
# MA-10 cells [5] = experiment: Expression of cholesterol biosynthesis genes in MA-10 cells; type: cell-based, murine; details: 6-h exposure; cAMP 100 μM, conazole 10 μM
# MA-10 cells [6] = experiment: LH-induced testosterone secretion by MA-10 Leydig cells; type: cell-based, murine; details: read-out: IC50 of T secretion inhibition in combination with LH; LH 10 ng/mL; 48-h exposure
# [7] = cited from earlier work
Structure (SMILES),"gene expression of five steroidogenic genes (StAR, Cyp11A1, Cyp17A1, 3β-HSD1, 17β-HSD3) (MA-10 cells [1])",ROS formation compared with vehicle-treated control cells (MA-10 cells [2]),decrease of basal T secretion compared with vehicle-treated control cells (MA-10 cells [4]),also measured
"CC(C1CC1)C(O)(Cn1cncn1)c1ccc(Cl)cc1 (centres unmarked) [CYPRO, Cyproconazole]",did not significantly affect,did not significantly change,,
"OC(Cn1cncn1)(Cn1cncn1)c1ccc(F)cc1F [FLUC, Fluconazole, reference compound]",,did not significantly change,,Tmax [3]: approximately 2 h
"C[Si](Cn1cncn1)(c1ccc(F)cc1)c1ccc(F)cc1 [FLUS, Flusilazole]",did not significantly affect,1.2 fold,more than 50%,"T secretion, concentration curves without LH (MA-10 cells [4]): concentration-dependently inhibited T secretion"
"CCCCC(O)(Cn1cncn1)c1ccc(Cl)cc1Cl (centres unmarked) [HEXA, Hexaconazole]",,1.2 fold,more than 50%,REP (relative effect potency as compared to flutamide) (androgen receptor (AR)): 0.26; T secretion by MA-10 cells compared with vehicle-control (MA-10 cells [4]; 48-h exposure): 36%
"CCCCC(C#N)(Cn1cncn1)c1ccc(Cl)cc1 (centres unmarked) [MYC, Myclobutanil]",,did not significantly change,,
"CCCC(Cn1cncn1)c1ccc(Cl)cc1Cl (centres unmarked) [PEN, Penconazole]",,did not significantly change,,
"CCCN(CCOc1c(Cl)cc(Cl)cc1Cl)C(=O)n1ccnc1 [PRO, Prochloraz]",did not significantly affect,1.3 fold,more than 50%,gene expression of Cyp51 in comparison with vehicle-treated cells (MA-10 cells [5]): 1.7 fold; gene expression of HMG-CoA red in comparison with vehicle-treated cells (MA-10 cells [5]): 1.9 fold; T secretion by MA-10 cells compared with vehicle-control (MA-10 cells [4]; 48-h exposure): 23%
"O=C1c2cc(Cl)ccc2CCC1c1cccnc1 (centres unmarked) [SU10603, reference compound]",,,,"IC50 (MA-10 cells [6]): 500 nM; decrease of T secretion compared to vehicle-treated cells (MA-10 cells [4]; SU10603 1 μM, 48-h exposure): 82%; T secretion, concentration curves without LH (MA-10 cells [4]): concentration-dependently inhibited T secretion"
"CC(C)(C)C(O)(CCc1ccc(Cl)cc1)Cn1cncn1 (centres unmarked) [TEBU, Tebuconazole]",did not significantly affect,1.4 fold,more than 50%,"gene expression of Por in comparison with vehicle-treated cells (MA-10 cells [5]): 0.8 fold; T secretion, concentration curves without LH (MA-10 cells [4]): concentration-dependently inhibited T secretion; elimination half-life in soil [7]: approximately 800 days"
"CC(C)(C)C(=O)C(Oc1ccc(Cl)cc1)n1cncn1 (centres unmarked) [TRIA, Triadimefon]",,did not significantly change,,
"CC1(C)CCC(=Cc2ccc(Cl)cc2)C1(O)Cn1cncn1 (centres unmarked) [TRIT, Triticonazole]",,did not significantly change,more than 50%,REP (relative effect potency as compared to flutamide) (androgen receptor (AR)): 0.25; T secretion by MA-10 cells compared with vehicle-control (MA-10 cells [4]; 48-h exposure): 44%
"C=C(C)[C@H]1Cc2c(ccc3c2O[C@@H]2COc4cc(OC)c(OC)cc4[C@@H]2C3=O)O1 [rotenone, reference compound]",,,,"ROS production, % of the control (MA-10 cells [2]; rotenone 100 μM, 48 h): 158 ± 18%"
